Experimental data reported in ChEMBL document CHEMBL1649574, “Prevalence and characterization of heterogeneous vancomycin-intermediate Staphylococcus aureus isolates from 14 cities in China” (2009).

Tests used:
Assay type in all cases: functional
Staphylococcus aureus [1] = test: Antimicrobial activity against SCCmec type II vancomycin-intermediate Staphylococcus aureus isolate 4sy32 by agar dilution method
In short: (§1)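 Agar-dilution MICs were measured on a subset of 200 blood MRSA isolates from China. Agents: oxacillin, rifampin, gentamicin, levofloxacin, erythromycin, vancomycin, teicoplanin, tigecycline, ceftobiprole and linezolid. Phenotype came from the PAP-AUC ratio of each isolate to S. aureus Mu3 (VSSA <0.9; hVISA 0.9 to 1.3; VISA ≥1.3), read on BHI agar with 0 to 8.0 mg/liter vancomycin after 48 h at 35°C.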

Staphylococcus aureus [2] = test: Antimicrobial activity against SCCmec type II vancomycin-intermediate Staphylococcus aureus isolate 4sy39 by agar dilution method; in short: as §1
Staphylococcus aureus [3] = test: Antimicrobial activity against SCCmec type III vancomycin-intermediate Staphylococcus aureus isolate 5zjsau3 by agar dilution method; in short: as §1
Staphylococcus aureus [4] = test: Antimicrobial activity against SCCmec type II vancomycin-intermediate Staphylococcus aureus isolate sh06024 by agar dilution method; in short: as §1
Staphylococcus aureus [5] = test: Antimicrobial activity against SCCmec type III vancomycin-intermediate Staphylococcus aureus isolate gz06040 by agar dilution method; in short: as §1
Staphylococcus aureus [6] = test: Antimicrobial activity against SCCmec type III vancomycin-intermediate Staphylococcus aureus isolate gz06051 by agar dilution method; in short: as §1
Staphylococcus aureus [7] = test: Antimicrobial activity against SCCmec type II vancomycin-intermediate Staphylococcus aureus isolate 6zjsau7 by agar dilution method; in short: as §1
Staphylococcus aureus [8] = test: Antimicrobial activity against SCCmec type III vancomycin-intermediate Staphylococcus aureus isolate bd4768 by agar dilution method; in short: as §1
Staphylococcus aureus [9] = test: Antimicrobial activity against SCCmec type II vancomycin-intermediate Staphylococcus aureus isolate b2k4781 by agar dilution method; in short: as §1
Staphylococcus aureus [10] = test: Antimicrobial activity against SCCmec type III vancomycin-intermediate Staphylococcus aureus isolate b3k2345 by agar dilution method; in short: as §1
Staphylococcus aureus [11] = test: Antimicrobial activity against SCCmec type III vancomycin-intermediate Staphylococcus aureus isolate b2k3421 by agar dilution method; in short: as §1
Staphylococcus aureus [12] = test: Antimicrobial activity against SCCmec type III vancomycin-intermediate Staphylococcus aureus isolate b3k5923 by agar dilution method; in short: as §1
Staphylococcus aureus [13] = test: Antimicrobial activity against SCCmec type III vancomycin-intermediate Staphylococcus aureus isolate b4k6307 by agar dilution method; in short: as §1
Staphylococcus aureus [14] = test: Antimicrobial activity against SCCmec type III vancomycin-intermediate Staphylococcus aureus isolate b5k3529 by agar dilution method; in short: as §1
Staphylococcus aureus [15] = test: Antimicrobial activity against SCCmec type III vancomycin-intermediate Staphylococcus aureus isolate b5k3578 by agar dilution method; in short: as §1
Staphylococcus aureus [16] = test: Antimicrobial activity against SCCmec type III vancomycin-intermediate Staphylococcus aureus isolate b6k1642 by agar dilution method; in short: as §1
Staphylococcus aureus [17] = test: Antimicrobial activity against SCCmec type III vancomycin-intermediate Staphylococcus aureus isolate b6k7974 by agar dilution method; in short: as §1
Staphylococcus aureus [18] = test: Antimicrobial activity against SCCmec type IV vancomycin-intermediate Staphylococcus aureus isolate 06b41 by agar dilution method; in short: as §1
Staphylococcus aureus [19] = test: Antimicrobial activity against SCCmec type III vancomycin-intermediate Staphylococcus aureus isolate 13b16 by agar dilution method; in short: as §1
Staphylococcus aureus [20] = test: Antimicrobial activity against SCCmec type III vancomycin-intermediate Staphylococcus aureus isolate 11b091 by agar dilution method; in short: as §1
Staphylococcus aureus [21] = test: Antimicrobial activity against SCCmec type II vancomycin-intermediate Staphylococcus aureus isolate 07b63 by agar dilution method; in short: as §1
Staphylococcus aureus [22] = test: Antimicrobial activity against SCCmec type III vancomycin-intermediate Staphylococcus aureus isolate 15b52 by agar dilution method; in short: as §1
Staphylococcus aureus [23] = test: Antimicrobial activity against SCCmec type III vancomycin-intermediate Staphylococcus aureus isolate zj07028 by agar dilution method; in short: as §1
Staphylococcus aureus [24] = test: Antimicrobial activity against SCCmec type III vancomycin-intermediate Staphylococcus aureus isolate sh07043 by agar dilution method; in short: as §1
Staphylococcus aureus [25] = test: Antimicrobial activity against SCCmec type III vancomycin-intermediate Staphylococcus aureus isolate xa07029 by agar dilution method; in short: as §1
Staphylococcus aureus [26] = test: Antimicrobial activity against SCCmec type III vancomycin-intermediate Staphylococcus aureus isolate gz07030 by agar dilution method; in short: as §1
Staphylococcus aureus [27] = test: Antimicrobial activity against SCCmec type III vancomycin-intermediate Staphylococcus aureus isolate gs07022 by agar dilution method; in short: as §1

Measured: MIC

CO[C@H]1/C=C/O[C@@]2(C)Oc3c(C)c(O)c4c(O)c(c(/C=N/N5CCN(C)CC5)c(O)c4c3C2=O)NC(=O)/C(C)=C\C=C\[C@H](C)[C@H](O)[C@@H](C)[C@@H](O)[C@@H](C)[C@H](OC(C)=O)[C@@H]1C [RIFAMPIN]
> 256 µg/mL: Staphylococcus aureus [4] | Staphylococcus aureus [6] | Staphylococcus aureus [25]
256 µg/mL: Staphylococcus aureus [8] | Staphylococcus aureus [12] | Staphylococcus aureus [13] | Staphylococcus aureus [17]
0.5 µg/mL: Staphylococcus aureus [14] | Staphylococcus aureus [15]
0.004 µg/mL: Staphylococcus aureus [26]
0.016 µg/mL: Staphylococcus aureus [18] | Staphylococcus aureus [22] | Staphylococcus aureus [24]
16 µg/mL: Staphylococcus aureus [16]
≤ 0.002 µg/mL: Staphylococcus aureus [23]
0.008 µg/mL: all other assays above

CC[C@H]1OC(=O)[C@H](C)[C@@H](O[C@H]2C[C@@](C)(OC)[C@@H](O)[C@H](C)O2)[C@H](C)[C@@H](O[C@@H]2O[C@H](C)C[C@H](N(C)C)[C@H]2O)[C@](C)(O)C[C@@H](C)C(=O)[C@H](C)[C@@H](O)[C@]1(C)O [ERYTHROMYCIN]
256 µg/mL: Staphylococcus aureus [2] | Staphylococcus aureus [22]
128 µg/mL: Staphylococcus aureus [18]
1 µg/mL: Staphylococcus aureus [1]
0.25 µg/mL: Staphylococcus aureus [6]
2 µg/mL: Staphylococcus aureus [15]
> 256 µg/mL: all other assays above

Cc1onc(-c2ccccc2)c1C(=O)N[C@@H]1C(=O)N2[C@@H]1SC(C)(C)[C@@H]2C(=O)O [OXACILLIN]
32 µg/mL: Staphylococcus aureus [5]
8 µg/mL: Staphylococcus aureus [18] | Staphylococcus aureus [27]
256 µg/mL: Staphylococcus aureus [1] | Staphylococcus aureus [2]
> 64 µg/mL: all other assays above

GENTAMICIN
8 µg/mL: Staphylococcus aureus [27]
> 256 µg/mL: Staphylococcus aureus [3] | Staphylococcus aureus [9] | Staphylococcus aureus [14] | Staphylococcus aureus [15] | Staphylococcus aureus [16] | Staphylococcus aureus [23] | Staphylococcus aureus [26]
0.25 µg/mL: Staphylococcus aureus [18]
64 µg/mL: Staphylococcus aureus [1] | Staphylococcus aureus [2] | Staphylococcus aureus [21]
128 µg/mL: Staphylococcus aureus [6] | Staphylococcus aureus [10] | Staphylococcus aureus [11] | Staphylococcus aureus [12] | Staphylococcus aureus [13] | Staphylococcus aureus [24] | Staphylococcus aureus [25]
256 µg/mL: all other assays above

CC[C@H]1OC(=O)[C@H](C)[C@@H](O[C@H]2C[C@@](C)(OC)[C@@H](O)[C@H](C)O2)[C@H](C)[C@@H](O[C@@H]2O[C@H](C)C[C@H](N(C)C)[C@H]2O)[C@](C)(OC)C[C@@H](C)C(=O)[C@H](C)[C@@H](O)[C@]1(C)O [CLARITHROMYCIN]
16 µg/mL: Staphylococcus aureus [13] | Staphylococcus aureus [19] | Staphylococcus aureus [22]
32 µg/mL: Staphylococcus aureus [1] | Staphylococcus aureus [2] | Staphylococcus aureus [3] | Staphylococcus aureus [4] | Staphylococcus aureus [5] | Staphylococcus aureus [15] | Staphylococcus aureus [23] | Staphylococcus aureus [25]
1 µg/mL: Staphylococcus aureus [18]
> 64 µg/mL: Staphylococcus aureus [7] | Staphylococcus aureus [20] | Staphylococcus aureus [24]
64 µg/mL: all other assays above

C[C@H]1COc2c(N3CCN(C)CC3)c(F)cc3c(=O)c(C(=O)O)cn1c23.C[C@H]1COc2c(N3CCN(C)CC3)c(F)cc3c(=O)c(C(=O)O)cn1c23.O [LEVOFLOXACIN]
8 µg/mL: Staphylococcus aureus [1] | Staphylococcus aureus [4] | Staphylococcus aureus [21] | Staphylococcus aureus [23] | Staphylococcus aureus [25]
64 µg/mL: Staphylococcus aureus [5] | Staphylococcus aureus [6] | Staphylococcus aureus [17] | Staphylococcus aureus [26]
0.25 µg/mL: Staphylococcus aureus [18]
4 µg/mL: Staphylococcus aureus [13] | Staphylococcus aureus [22]
16 µg/mL: Staphylococcus aureus [2] | Staphylococcus aureus [3] | Staphylococcus aureus [10] | Staphylococcus aureus [11] | Staphylococcus aureus [14] | Staphylococcus aureus [15] | Staphylococcus aureus [16]
32 µg/mL: all other assays above
